Each structure is given as a SMILES string.

For data set [1], the target named is hERG (Homo sapiens, UniProt Q12809). Nature of the data set: Patch-clamp electrophysiology of hERG blockade in HEK 293 cells. The data set is classed as cell-based. The settings on record: for IC50: read-out: IC50 at hERG, patch-clamp, whole cell tail currents. In short, it runs like this: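 Whole-cell patch clamp of hERG (described as mutants) expressed in HEK 293 cells. Pipette: 10 mM KCl, 110 mM K-aspartate, 5 mM MgCl2, 5 mM Na2ATP, 10 mM EGTA, 5 mM HEPES, 1 mM CaCl2, pH 7.2. Holding at −80 mV, 1-s step to +50 mV, tail current read at −100 mV. Test compound freshly dissolved in Tyrode, used within two hours.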
(In general: Patch clamp records ionic current or voltage across a cell membrane.)

Data set [2] deals with rDAT (Rattus norvegicus, UniProt P23977). Nature of the data set: Radioligand binding assay of rDAT with [3H]WIN35,428 in rat striatal membranes.
Chain of rDAT (P23977 whole entry): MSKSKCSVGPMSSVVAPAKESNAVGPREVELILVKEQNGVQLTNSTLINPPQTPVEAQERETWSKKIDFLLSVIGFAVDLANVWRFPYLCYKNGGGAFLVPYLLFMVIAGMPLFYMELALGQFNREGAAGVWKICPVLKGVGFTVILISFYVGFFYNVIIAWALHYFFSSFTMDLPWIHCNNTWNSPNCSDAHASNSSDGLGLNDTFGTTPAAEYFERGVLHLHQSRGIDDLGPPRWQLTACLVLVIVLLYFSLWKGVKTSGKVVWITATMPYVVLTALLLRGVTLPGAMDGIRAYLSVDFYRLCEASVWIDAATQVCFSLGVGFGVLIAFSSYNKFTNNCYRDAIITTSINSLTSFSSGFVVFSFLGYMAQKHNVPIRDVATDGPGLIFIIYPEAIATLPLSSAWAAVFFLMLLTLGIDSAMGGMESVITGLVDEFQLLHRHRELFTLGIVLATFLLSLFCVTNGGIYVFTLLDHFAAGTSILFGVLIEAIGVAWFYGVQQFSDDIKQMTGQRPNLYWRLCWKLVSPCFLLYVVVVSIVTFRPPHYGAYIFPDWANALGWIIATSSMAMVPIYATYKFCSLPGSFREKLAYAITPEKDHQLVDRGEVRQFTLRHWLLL

Chain of hERG (Q12809 whole entry): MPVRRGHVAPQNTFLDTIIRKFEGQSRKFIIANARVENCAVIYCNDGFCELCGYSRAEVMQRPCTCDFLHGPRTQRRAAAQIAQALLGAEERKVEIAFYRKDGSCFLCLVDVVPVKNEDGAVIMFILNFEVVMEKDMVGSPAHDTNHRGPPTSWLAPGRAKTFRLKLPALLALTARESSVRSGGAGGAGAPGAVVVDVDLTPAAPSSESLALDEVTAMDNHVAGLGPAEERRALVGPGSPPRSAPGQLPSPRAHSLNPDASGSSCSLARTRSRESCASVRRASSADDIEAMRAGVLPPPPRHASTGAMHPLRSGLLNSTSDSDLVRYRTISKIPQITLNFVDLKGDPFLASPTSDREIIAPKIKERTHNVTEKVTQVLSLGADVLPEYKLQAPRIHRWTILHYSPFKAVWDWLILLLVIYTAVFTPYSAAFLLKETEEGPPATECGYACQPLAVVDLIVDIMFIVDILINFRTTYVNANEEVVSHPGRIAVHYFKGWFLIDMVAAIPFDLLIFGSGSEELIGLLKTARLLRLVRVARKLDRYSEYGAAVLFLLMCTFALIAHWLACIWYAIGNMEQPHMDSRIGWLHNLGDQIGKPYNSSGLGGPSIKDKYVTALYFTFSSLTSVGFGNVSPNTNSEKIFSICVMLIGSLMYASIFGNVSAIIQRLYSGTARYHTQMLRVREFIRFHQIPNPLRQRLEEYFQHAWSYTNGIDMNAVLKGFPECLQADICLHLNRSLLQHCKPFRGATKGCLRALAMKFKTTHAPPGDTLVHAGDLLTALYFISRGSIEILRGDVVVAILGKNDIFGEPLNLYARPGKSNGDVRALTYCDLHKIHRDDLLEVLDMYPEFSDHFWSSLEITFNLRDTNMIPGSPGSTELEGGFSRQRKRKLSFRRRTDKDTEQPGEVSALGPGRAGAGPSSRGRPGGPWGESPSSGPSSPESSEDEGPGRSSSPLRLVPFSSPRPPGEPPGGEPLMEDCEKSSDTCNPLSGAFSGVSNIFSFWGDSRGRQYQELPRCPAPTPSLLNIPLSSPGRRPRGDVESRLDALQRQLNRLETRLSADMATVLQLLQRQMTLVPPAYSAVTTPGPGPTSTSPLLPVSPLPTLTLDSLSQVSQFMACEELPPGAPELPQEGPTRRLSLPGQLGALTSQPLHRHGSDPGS

As a reminder, the IC50 is the concentration needed to halve the response being measured. Consider `Fc1ccc(C(SCCNCCCc2ccccc2)c2ccc(F)cc2)cc1` [JJC8-016], for which the IC50 in data set [1] came to 60 nM.
For orientation: Ki means a dissociation constant, usually derived from enzyme kinetics or from competition with a known ligand. For the compound `[O-][S+](CCN1CCN(CC(O)Cc2ccccc2)CC1)C(c1ccc(F)cc1)c1ccc(F)cc1` (centres unmarked) [JJC8-088], the “fold higher affinity than JJC8-016 at DAT” value in data set [2] (ratio of Ki values, JJC8-088 versus JJC8-016) is on record as ~ 90 fold. Besides, in data set [2] (read-out: Ki at DAT, [3H]WIN35,428 as the radioligand), the Ki was determined as 2.6 nM. For the same compound, the “fold lower affinity than JJC8-016 at hERG” value in data set [1] (ratio of IC50 values, JJC8-088 versus JJC8-016) is ~ 2 fold. Also, in data set [1], the IC50 was found to be 130 nM.

Values taken from article PMC9593962 (Journal of chemical information and modeling, 2021).
